Bioassay records deposited in PubChem BioAssay by The Scripps Research Institute Molecular Screening Center.
S1P1 ag-PAM: activates or potentiates agonism at human S1P1 receptor; P21453; S1P1 CRE-bla cells, forskolin, beta-lactamase FRET, potentiator mode; S1P1 agonist co-added at EC20, 2 nM; 100% = saturating reference agonist, 0% = basal; activation, % at 9.5 µM; 0.57% of 56,000 active;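 active = activation above a cutoff set at the mean activation of all tested compounds plus 3 SD, cut at about 54% in these data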;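 also: forskolin at 4 µM as EC80 and the EC20 agonist is SEW2871; 100% = SEW2871 at its EC100 plus forskolin at EC80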
Target sequence (P21453 whole entry, looked up): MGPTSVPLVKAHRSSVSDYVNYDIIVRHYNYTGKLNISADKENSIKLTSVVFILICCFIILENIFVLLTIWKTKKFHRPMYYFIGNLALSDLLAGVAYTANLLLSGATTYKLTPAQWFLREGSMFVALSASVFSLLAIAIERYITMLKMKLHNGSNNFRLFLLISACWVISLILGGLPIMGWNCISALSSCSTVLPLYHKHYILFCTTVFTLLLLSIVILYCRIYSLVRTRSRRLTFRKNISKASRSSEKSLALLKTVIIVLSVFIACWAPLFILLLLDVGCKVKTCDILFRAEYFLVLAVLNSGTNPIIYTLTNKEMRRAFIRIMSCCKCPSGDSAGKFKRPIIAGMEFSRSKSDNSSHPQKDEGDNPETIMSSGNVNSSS
S1P3 ag: agonists of human S1P3 receptor; Q99500; S1P3 NFAT-BLA reporter cells, agonism, FRET ratio; relative to 1 µM S1P, basal subtracted; activation, % at 4.5 µM; 0.1% of 60,000 active; AID 373;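 active = activation above the screen-wide mean plus 3 SD, cut at about 4.5% in these data, passing the limit was not always enough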
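Assay system: stable CHO line with human S1P3, Gα16, NFAT-BLA reporter; Detection: FRET β-lactamase substrate fluorescence, excitation 405 nm, 460/535 nm emission ratio, background-subtracted; Read-out: percent activation versus median 1 µM S1P response, basal-subtracted, per plate; Incubation: cells plated overnight, compound 4 h 37 °C, substrate 2 h RT.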
5HT1a ag: agonists of human 5-HT1a serotonin receptor | activation, % at 10 µM | CHO 5-HT1a Ga15 NFAT-bla reporter, FRET ratio; 0% basal, 100% maximal reference agonist | AID 567 | P08908 | 0.56% of 65,000 active;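 active = activation above the screen-wide mean activation plus 3 SD, cut at about 19% in these data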;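 also: 0% = DMSO wells and 100% = 5-CT at EC100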
5-HT1A blocker: blocks the human serotonin 5-HT1a receptor. CHO 5-HT1a Ga15 NFAT-bla reporter, antagonist mode. 0.68% of 62,000 active. P08908. AID 612. inhibition, % at 10 µM;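 active = inhibition above the mean of all tested compounds plus 3 SD, cut at about 43% in these data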;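 also: receptor stimulated by 5-CT agonist at 100 nM near EC80; beta-lactamase reporter measured by ratiometric fluorescence of a cleavable substrate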
HTR1E antagonist: blocks the human 5-HT1E serotonin receptor; P28566; inhibition, % at 6 µM; 0.99% of 65,000 active; AID 571; CHO 5-HT1E Ga15 NFAT-bla reporter, FRET, antagonist;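 active = inhibition above a set limit, the mean inhibition across every tested compound plus 3 SD, cut at about 29% in these data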;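 also: signal is the 460 over 535 nm emission ratio of beta-lactamase substrate; 0% = agonist plus DMSO wells and 100% = wells without agonist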
HTR1E agonist: 5-HT1E (human) receptor agonism. 0.69% of 65,000 active. P28566. CHO 5-HT1E Ga15 NFAT-bla reporter, FRET; 0% DMSO wells, 100% control agonist wells. activation, % at 6 µM;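 active = activation above a set limit, the screen-wide mean activation plus 3 SD, cut at about 8.5% in these data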;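 also: 100% = positive control agonist at 1 µM giving full maximal response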
An asterisk follows results filed as active. Compounds with a hit are over-represented: about 3% of the library has one in this group of screens.

Screening CCOC(=O)CC1=CC(C)(CC(=O)OCC)C(C#N)(C#N)C(N)=C1C#N (configuration not stated) returned S1P1 ag-PAM 13, S1P3 ag -2, 5HT1a ag -2, 5-HT1A blocker 8, HTR1E antagonist 9 and HTR1E agonist 0.
COc1ccc(C2CC(C(F)(F)F)n3nc(C(=O)NCCN4CCOCC4)cc3N2)cc1 (configuration not stated) was read as S1P1 ag-PAM -13, S1P3 ag -2, 5HT1a ag 36*, 5-HT1A blocker 15, HTR1E antagonist 2 and HTR1E agonist 0.
CCOC(=O)CN(C(=O)Cn1nnc(-c2ccc(C)cc2)n1)C(CC)C(=O)NC1CCCC1 (configuration not stated) was read as S1P1 ag-PAM -1, S1P3 ag 0, 5HT1a ag -4, 5-HT1A blocker -3, HTR1E antagonist -12 and HTR1E agonist 0.
Cc1ccc(Cl)cc1N1CCN(C(=O)CCS(=O)(=O)c2cccc3nonc23)CC1 was read as 5HT1a ag -2, 5-HT1A blocker -5, HTR1E antagonist 5 and HTR1E agonist 0.
For COc1ccccc1N1CCN(Cc2ccsc2)CC1 the results were S1P1 ag-PAM -8, S1P3 ag 0, 5HT1a ag 40*, 5-HT1A blocker 29, HTR1E antagonist 0 and HTR1E agonist 21*.
`Cc1nn(-c2nc3ccccc3s2)c(C)c1Oc1ccccc1O` gave S1P1 ag-PAM 6, S1P3 ag 0, 5HT1a ag -4, 5-HT1A blocker -12, HTR1E antagonist -10 and HTR1E agonist 0.
For C=CCn1c(O)c(CN2CCOCC2)c(C)c(C#N)c1=O the results were S1P1 ag-PAM -14, S1P3 ag 0, 5HT1a ag -4, 5-HT1A blocker 4, HTR1E antagonist 5 and HTR1E agonist 0.
Screening COc1ccc(-c2nnc(SCC(=O)N(Cc3ccccc3)C(C)(C)C)o2)cc1OC returned S1P1 ag-PAM 8, S1P3 ag -1, 5HT1a ag -2, 5-HT1A blocker -7, HTR1E antagonist -1 and HTR1E agonist 0.
For O=C(c1cccc(S(=O)(=O)N2CCCC2)c1)c1nnc(-c2ccncc2)o1 the results were S1P1 ag-PAM -8, S1P3 ag 0, 5HT1a ag -2, 5-HT1A blocker -19, HTR1E antagonist -9 and HTR1E agonist 0.
`COc1ccc(-c2nc(CN3CCC(C(=O)NC(C)C)CC3)c(C)o2)cc1OC` gave S1P1 ag-PAM -6, S1P3 ag 0, 5HT1a ag 0, 5-HT1A blocker 1, HTR1E antagonist 1 and HTR1E agonist 0.
Cc1c(CN2CCN(c3cccc(C(F)(F)F)c3)CC2)c(=O)n(-c2ccccc2)n1C was read as S1P1 ag-PAM 8, S1P3 ag 0, 5HT1a ag 1, 5-HT1A blocker 1, HTR1E antagonist 2 and HTR1E agonist 60*.
For N[C@@H](Cc1ccc(O)c(I)c1)C(=O)O the results were S1P1 ag-PAM 6, S1P3 ag -1, 5HT1a ag 2, HTR1E antagonist -6 and HTR1E agonist 0.
`COc1cc(OC)nc(NC(=O)COC(=O)C2CCCCC2)n1` gave S1P1 ag-PAM 4, S1P3 ag -1, 5HT1a ag 91*, 5-HT1A blocker -1, HTR1E antagonist -1 and HTR1E agonist 1.
`C=CCn1c(=O)c2ccccc2n2c(SC(C)C(=O)Nc3nc(-c4ccccc4)cs3)nnc12` (configuration not stated) gave S1P1 ag-PAM 4, S1P3 ag -1, 5HT1a ag 1, 5-HT1A blocker 0, HTR1E antagonist 38* and HTR1E agonist 0.
For Cc1ccc2[nH]c(C)c(CN(C)C3CCN(C)CC3)c(=O)c2c1 the results were S1P1 ag-PAM -16, S1P3 ag -1, 5HT1a ag -3, 5-HT1A blocker 2, HTR1E antagonist -2 and HTR1E agonist 0.
CCCNC(=O)NC(=O)COC(=O)c1ccc(OC)c(S(=O)(=O)N2CCCc3ccccc32)c1 was read as S1P1 ag-PAM 2, S1P3 ag 1, 5HT1a ag -1, 5-HT1A blocker -9, HTR1E antagonist -10 and HTR1E agonist 0.
Screening CC(=O)N1CCC(=O)N(C(C)C)c2ccccc21 returned S1P1 ag-PAM 5, S1P3 ag 0, 5HT1a ag -2, 5-HT1A blocker -10, HTR1E antagonist -12 and HTR1E agonist -1.
Screening COc1cc(C2C(C#N)=C(N)Oc3cc(N(C)C)ccc32)cc2c1OCO2 (configuration not stated) returned S1P1 ag-PAM 9, S1P3 ag -2, 5HT1a ag -2, 5-HT1A blocker 4, HTR1E antagonist 43* and HTR1E agonist 0.
For COc1ccc(N(CC(=O)NCc2cccs2)S(=O)(=O)c2c(C)nn(C)c2C)cc1 the results were S1P1 ag-PAM -3, S1P3 ag -1, 5HT1a ag -2, 5-HT1A blocker -15, HTR1E antagonist 34* and HTR1E agonist 1.
`COc1ccc(C2=Nn3c(nnc3-c3ccccn3)SC2)cc1OC` gave S1P1 ag-PAM -20, S1P3 ag 2, 5HT1a ag 0, HTR1E antagonist 39* and HTR1E agonist 1.
For CC1(C)Cc2c(c(N3CCCC3)nc3sc4c(N5CCN(CCO)CC5)ncnc4c23)CO1 the results were 5HT1a ag 6, 5-HT1A blocker -6, HTR1E antagonist 41* and HTR1E agonist 1.
Screening Cn1cnnc1SCC(=O)Nc1ccccc1Sc1ccccc1 returned S1P1 ag-PAM 7, S1P3 ag 1, 5HT1a ag 311*, 5-HT1A blocker -10, HTR1E antagonist -4 and HTR1E agonist 0.
Screening CCOC(=O)c1sc(NC(=O)COC(=O)Cn2cnc3ccccc32)c(C(=O)OCC)c1C returned S1P1 ag-PAM -10, S1P3 ag 0, 5HT1a ag -2, 5-HT1A blocker -13, HTR1E antagonist -2 and HTR1E agonist 0.
CCN(CC)c1ccc2c(c1)OC(N)=C(C#N)C2c1cccnc1 (configuration not stated) was read as S1P1 ag-PAM -42, S1P3 ag -2, 5HT1a ag -3, 5-HT1A blocker 32, HTR1E antagonist 77* and HTR1E agonist -1.
For COc1cccc(N2CCN(C(=O)c3ccc(=O)oc3)CC2C)c1 (configuration not stated) the results were S1P1 ag-PAM -7, S1P3 ag -4, 5HT1a ag 2, HTR1E antagonist 1 and HTR1E agonist 12*.
Screening N#Cc1c(-c2ccco2)cc(-c2cccnc2)nc1N returned S1P1 ag-PAM -74, S1P3 ag 1, 5HT1a ag 0, 5-HT1A blocker 0, HTR1E antagonist 38* and HTR1E agonist 0.
